Test results: ChEMBL document CHEMBL2380295, “Structure-activity studies on the side chain of a simplified analog of aplysiatoxin (aplog-1) with anti-proliferative activity” (Bioorg Med Chem, 2013)

Key:
U-251 = experiment: Growth inhibition of human U251 cells after 48 hrs by sulforhodamine B assay; assay type: functional; conditions: U-251, 48 h
Summary of the method: (§1)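 Yamori 39-line human cancer panel, NCI method with modifications. Cells plated in RPMI 1640 plus 5% FBS, attached overnight, then exposed 48 h to compound at 10^-8, 10^-7, 10^-6, 10^-5 and 10^-4 M. Sulforhodamine B staining read at 525 nm; % growth = 100[(T−T0)/(C−T0)] from duplicate-point averages, with T0 the time-zero absorbance. GI50 is the concentration giving 50.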

[1] = Octanol-water partition coefficient, log P of the compound by HPLC analysis; assay type: physicochemical
Summary of the method: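 log P was estimated from HPLC retention, with column dead time measured using unretained formamide.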

OVCAR-5 = experiment: Growth inhibition of human OVCAR5 cells after 48 hrs by sulforhodamine B assay; assay type: functional; conditions: OVCAR-5, 48 h; summary of the method: as §1
[2] = Growth inhibition of human RXF631L cells after 48 hrs by sulforhodamine B assay; assay type: functional; conditions: RXF 631, 48 h; summary of the method: as §1
OVCAR-3 = experiment: Growth inhibition of human OVCAR3 cells after 48 hrs by sulforhodamine B assay; assay type: functional; conditions: OVCAR-3, 48 h; summary of the method: as §1
Human gammaherpesvirus 4 [3] = experiment: Induction of EBV-early antigen expressed in human Raji cells at 10^-7 M after 48 hrs by immunofluorescence assay relative to control; assay type: organism-based; conditions: human gammaherpesvirus 4, raji, 0.1 µM
Summary of the method: (§2)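 Raji B-lymphoblastoid cells (5 × 10^5/mL) in RPMI 1640 with 10% FBS, with 4 mM sodium n-butyrate as synergist and test compound at 10^-7 or 10^-6 M (final DMSO 0.4%). Incubated 48 h at 37 °C under 5% CO2. Smears were stained by indirect immunofluorescence using NPC patient serum and FITC anti-human IgG. At least 500 cells counted; % EA-positive recorded; n = 3, SEM.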

[4] = Growth inhibition of human BSY1 cells after 48 hrs by sulforhodamine B assay; assay type: functional; conditions: BSY-1, 48 h; summary of the method: as §1
NCI-H460 = experiment: Growth inhibition of human NCI-H460 cells after 48 hrs by sulforhodamine B assay; assay type: functional; conditions: NCI-H460, 48 h; summary of the method: as §1
Human gammaherpesvirus 4 [5] = experiment: Induction of EBV-early antigen expressed in human Raji cells at 10^-6 M after 48 hrs by immunofluorescence assay relative to control; assay type: organism-based; conditions: human gammaherpesvirus 4, raji, 1 µM; summary of the method: as §2
ACHN = experiment: Growth inhibition of human ACHN cells after 48 hrs by sulforhodamine B assay; assay type: functional; summary of the method: as §1
MKN-45 = experiment: Growth inhibition of human MKN45 cells after 48 hrs by sulforhodamine B assay; assay type: functional; conditions: MKN-45, 48 h; summary of the method: as §1
MKN-74 = experiment: Growth inhibition of human MKN74 cells after 48 hrs by sulforhodamine B assay; assay type: functional; conditions: MKN-74, 48 h; summary of the method: as §1
MKN-7 = experiment: Growth inhibition of human MKN7 cells after 48 hrs by sulforhodamine B assay; assay type: functional; conditions: MKN-7, 48 h; summary of the method: as §1
St-4 = experiment: Growth inhibition of human St-4 cells after 48 hrs by sulforhodamine B assay; assay type: functional; conditions: St-4, 48 h; summary of the method: as §1
NCI-H23 = experiment: Growth inhibition of human NCI-H23 cells after 48 hrs by sulforhodamine B assay; assay type: functional; conditions: NCI-H23, 48 h; summary of the method: as §1
NCI-H226 = experiment: Growth inhibition of human NCI-H226 cells after 48 hrs by sulforhodamine B assay; assay type: functional; conditions: NCI-H226, 48 h; summary of the method: as §1
SF-268 = experiment: Growth inhibition of human SF268 cells after 48 hrs by sulforhodamine B assay; assay type: functional; conditions: SF-268, 48 h; summary of the method: as §1
DMS-273 = experiment: Growth inhibition of human DMS273 cells after 48 hrs by sulforhodamine B assay; assay type: functional; conditions: DMS-273, 48 h; summary of the method: as §1
A549 = experiment: Growth inhibition of human A549 cells after 48 hrs by sulforhodamine B assay; assay type: functional; conditions: A549, 48 h; summary of the method: as §1
Mus musculus = organism: Mus musculus; experiment: Toxicity in ICR mouse assessed as development of tumors at 8.5 nmol treated twice a week from week 1 to week 20; assay type: organism-based; conditions: in vivo
Summary of the method: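 Mouse skin two-stage carcinogenesis: initiation by a single application of 390 nmol DMBA. From one week later, 8.5 nmol test compound was applied twice weekly from week 1 to week 20. The control group received DMBA then 1.7 nmol TPA twice weekly. Tumor development was monitored over time.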

SNB-75 = experiment: Growth inhibition of human SNB75 cells after 48 hrs by sulforhodamine B assay; assay type: functional; conditions: SNB-75, 48 h; summary of the method: as §1
NCI-H522 = experiment: Growth inhibition of human NCI-H522 cells after 48 hrs by sulforhodamine B assay; assay type: functional; conditions: NCI-H522, 48 h; summary of the method: as §1
SK-OV-3 = experiment: Growth inhibition of human SKOV3 cells after 48 hrs by sulforhodamine B assay; assay type: functional; conditions: SK-OV-3, 48 h; summary of the method: as §1
[6] = biological target: T1, Protein kinase C delta type (Homo sapiens, UniProt Q05655); experiment: Inhibition of [3H]PDBu binding to PKCdelta-C1B domain peptide (unknown origin)
T1 sequence (Q05655 whole entry, the tested form may be a part): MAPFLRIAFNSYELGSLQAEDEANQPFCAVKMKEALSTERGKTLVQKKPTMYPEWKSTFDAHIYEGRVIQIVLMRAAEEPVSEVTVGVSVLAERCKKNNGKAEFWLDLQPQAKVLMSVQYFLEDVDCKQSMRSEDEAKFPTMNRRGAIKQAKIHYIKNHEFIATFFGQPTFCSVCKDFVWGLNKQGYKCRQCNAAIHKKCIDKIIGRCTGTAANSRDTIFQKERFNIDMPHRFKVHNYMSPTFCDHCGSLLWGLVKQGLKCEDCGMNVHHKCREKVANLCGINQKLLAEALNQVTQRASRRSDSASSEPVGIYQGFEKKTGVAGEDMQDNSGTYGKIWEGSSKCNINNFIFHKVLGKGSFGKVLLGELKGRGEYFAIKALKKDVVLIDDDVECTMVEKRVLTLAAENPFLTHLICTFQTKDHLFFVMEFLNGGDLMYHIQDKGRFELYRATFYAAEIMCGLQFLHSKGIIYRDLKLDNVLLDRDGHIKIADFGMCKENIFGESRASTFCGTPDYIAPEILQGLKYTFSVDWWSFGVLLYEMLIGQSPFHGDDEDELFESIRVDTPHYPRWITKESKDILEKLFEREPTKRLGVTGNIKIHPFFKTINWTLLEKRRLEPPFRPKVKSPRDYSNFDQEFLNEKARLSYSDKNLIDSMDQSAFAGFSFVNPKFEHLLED
Summary of the method: (§3)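 Competitive [3H]PDBu binding used 14 or 40 nM PKCδ C1 peptide and 20 nM [3H]PDBu (19.6 Ci/mmol), in 50 mM Tris-maleate (pH 7.4 at 4 °C) with 50 µg/mL phosphatidylserine, 3 mg/mL bovine γ-globulin and varied inhibitor concentrations. IC50 was taken as 50% inhibition of specific binding. Ki was derived by the Sharkey–Blumberg method.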

KM12 = experiment: Growth inhibition of human KM12 cells after 48 hrs by sulforhodamine B assay; assay type: functional; conditions: KM12, 48 h; summary of the method: as §1
HCT-15 = experiment: Growth inhibition of human HCT15 cells after 48 hrs by sulforhodamine B assay; assay type: functional; conditions: HCT-15, 48 h; summary of the method: as §1
SNB-78 = experiment: Growth inhibition of human SNB78 cells after 48 hrs by sulforhodamine B assay; assay type: functional; conditions: SNB-78, 48 h; summary of the method: as §1
MDA-MB-231 = experiment: Growth inhibition of human MDA-MB-231 cells after 48 hrs by sulforhodamine B assay; assay type: functional; conditions: MDA-MB-231, 48 h; summary of the method: as §1
[7] = Growth inhibition of human HCC2998 cells after 48 hrs by sulforhodamine B assay; assay type: functional; conditions: HCC 2998, 48 h; summary of the method: as §1
SF-539 = experiment: Growth inhibition of human SF539 cells after 48 hrs by sulforhodamine B assay; assay type: functional; conditions: SF-539, 48 h; summary of the method: as §1
HCT-116 = experiment: Growth inhibition of human HCT116 cells after 48 hrs by sulforhodamine B assay; assay type: functional; conditions: HCT-116, 48 h; summary of the method: as §1
PC-3 = experiment: Growth inhibition of human PC3 cells after 48 hrs by sulforhodamine B assay; assay type: functional; conditions: PC-3, 48 h; summary of the method: as §1
SF-295 = experiment: Growth inhibition of human SF295 cells after 48 hrs by sulforhodamine B assay; assay type: functional; conditions: SF-295, 48 h; summary of the method: as §1
OVCAR-4 = experiment: Growth inhibition of human OVCAR4 cells after 48 hrs by sulforhodamine B assay; assay type: functional; conditions: OVCAR-4, 48 h; summary of the method: as §1
[8] = Growth inhibition of human HBC5 cells after 48 hrs by sulforhodamine B assay; assay type: functional; conditions: HBC5, 48 h; summary of the method: as §1
[9] = Cytotoxicity against human Raji cells assessed as cell viability at 10^-7 M; assay type: cell-based; conditions: read-out: Activity
[10] = Cytotoxicity against human Raji cells assessed as cell viability at 10^-6 M; assay type: cell-based; conditions: read-out: Activity
[11] = Growth inhibition of human HBC4 cells after 48 hrs by sulforhodamine B assay; assay type: functional; conditions: HBC4, 48 h; summary of the method: as §1
MCF7 = experiment: Growth inhibition of human MCF7 cells after 48 hrs by sulforhodamine B assay; assay type: functional; conditions: MCF7, 48 h; summary of the method: as §1
[12] = Growth inhibition of human MKN1 cells after 48 hrs by sulforhodamine B assay; assay type: functional; conditions: MKN-1, 48 h; summary of the method: as §1
HT-29 = experiment: Growth inhibition of human HT-29 cells after 48 hrs by sulforhodamine B assay; assay type: functional; conditions: HT-29, 48 h; summary of the method: as §1
LOX IMVI = experiment: Growth inhibition of human LOXIMVI cells after 48 hrs by sulforhodamine B assay; assay type: functional; summary of the method: as §1
OVCAR-8 = experiment: Growth inhibition of human OVCAR8 cells after 48 hrs by sulforhodamine B assay; assay type: functional; conditions: OVCAR-8, 48 h; summary of the method: as §1
MKN-28 = experiment: Growth inhibition of human MKN28 cells after 48 hrs by sulforhodamine B assay; assay type: functional; conditions: MKN-28, 48 h; summary of the method: as §1
DMS-114 = experiment: Growth inhibition of human DMS114 cells after 48 hrs by sulforhodamine B assay; assay type: functional; conditions: DMS-114, 48 h; summary of the method: as §1
DU-145 = experiment: Growth inhibition of human DU145 cells after 48 hrs by sulforhodamine B assay; assay type: functional; conditions: DU-145, 48 h; summary of the method: as §1
[13] = biological target: T1, Protein kinase C delta type; experiment: Inhibition of [3H]PDBu binding to PKCdelta-C1A domain peptide (unknown origin); summary of the method: as §3

With `CC1(C)CC[C@@H]2CC(=O)O[C@@H](CO)CC(=O)O[C@@H]3C[C@@H](CCCCc4cc(O)ccc4Br)O[C@@]1(C3)O2` the GI50 (U-251) was 12.6 µM, the logP [1] was 4 and the GI50 (OVCAR-5) was 7.76 µM. For the same compound, the GI50 [2] was 16.2 µM, the GI50 (OVCAR-3) was 13.5 µM and the Activity (Human gammaherpesvirus 4 [3]) was 1.8%. It also gave a GI50 [4] of 2.63 µM, a GI50 (NCI-H460) of 1.66 µM and an Activity (Human gammaherpesvirus 4 [5]) of 1.9%. The GI50 (ACHN) was 5.13 µM, the GI50 (MKN-45) was 1.82 µM and the GI50 (MKN-74) was 13.8 µM. The GI50 (MKN-7) was 6.92 µM, the GI50 (St-4) was 0.955 µM and the GI50 (NCI-H23) was 11.5 µM. It also gave a GI50 (NCI-H226) of 11.7 µM, a GI50 (SF-268) of 12.6 µM and a GI50 (DMS-273) of 11.7 µM. The GI50 (A549) was 5.01 µM, the Activity (Mus musculus) was “Non-toxic” and the GI50 (SNB-75) was 12.3 µM. For the same compound, the GI50 (NCI-H522) was 13.5 µM, the GI50 (SK-OV-3) was 15.5 µM and the Ki [6] was 0.0035 µM. The GI50 (KM12) was 4.27 µM, the GI50 (HCT-15) was 15.5 µM and the GI50 (SNB-78) was 15.5 µM. The GI50 (MDA-MB-231) was 0.468 µM, the GI50 [7] was 0.794 µM and the GI50 (SF-539) was 11 µM. The GI50 (HCT-116) was 10.7 µM, the GI50 (PC-3) was 2.95 µM and the GI50 (SF-295) was 5.5 µM. It also gave a GI50 (OVCAR-4) of 14.5 µM, a GI50 [8] of 15.8 µM and a viability at 0.1 µM [9] of 50%. The viability at 1 µM [10] was 40%, the GI50 [11] was 0.0977 µM and the GI50 (MCF7) was 18.2 µM. For the same compound, the GI50 [12] was 11.7 µM, the GI50 (HT-29) was 13.2 µM and the GI50 (LOX IMVI) was 0.794 µM. The GI50 (OVCAR-8) was 16.2 µM, the GI50 (MKN-28) was 12 µM and the GI50 (DMS-114) was 12.6 µM. The GI50 (DU-145) was 11.5 µM and the Ki [13] was 0.066 µM.
